Experimental data reported in ChEMBL document CHEMBL2434842, “Approaches to protozoan drug discovery: phenotypic screening” (J Med Chem, 2013).
Counter-ions that a name gives are not always drawn. Blank lines part the entries; values can stand above or below the molecule they belong to.

Legend:
Plasmodium falciparum [1] = assay: Antimalarial activity against late (4 to 5) gametocytic stage of Plasmodium falciparum after 72 hrs by image-based HTS assay; type: functional, organism-based
Summary of the method: (§1)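 P. falciparum early (I–III) or late (IV–V) gametocytes from the authors' large-scale synchronized culture. Exposed to compound in dose response for 72 h. Activity read in an image-based assay. IC50 from duplicate or triplicate points, n ≥ 2, reported as mean ± SD.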

Plasmodium falciparum [2] = assay: Antimalarial activity against asexual stage of Plasmodium falciparum 3D7 after 72 hrs by image-based HTS assay; type: functional, organism-based; conditions: 3D7, 72 h
Plasmodium falciparum [3] = assay: Antimalarial activity against early (1 to 3) gametocytic stage of Plasmodium falciparum after 72 hrs by image-based HTS assay; type: functional, organism-based; summary of the method: as §1
[4] = Selectivity ratio of cytotoxic activity against mouse NIH/3T3 cells to antitrypanosomal activity against amastigote stage of Trypanosoma cruzi
Trypanosoma cruzi = assay: Antitrypanosomal activity against amastigote stage of Trypanosoma cruzi infected in mouse NIH/3T3 cells after 48 hrs by Hoechst staining assay; type: functional, organism-based; conditions: NIH3T3, 48 h
Plasmodium falciparum [5] = assay: Antimalarial activity against late (4 to 5) gametocytic stage of Plasmodium falciparum at 100 uM after 72 hrs by image-based HTS assay relative to control; type: functional
Summary of the method: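 Image-based assay on late-stage (IV–V) P. falciparum gametocytes taken from large-scale production of pure synchronized gametocytes. Compound exposure was 72 h in dose response, with duplicate or triplicate points per concentration and n ≥ 2 independent runs.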

[6] = tested on: Trypanosoma brucei brucei; assay: Antitrypanosomal activity against bloodstream form of Trypanosoma brucei brucei 427 after 3 days by Alamar Blue assay; type: functional, organism-based; conditions: Trypanosoma brucei, 427, 72 h
[7] = tested on: Trypanosoma brucei brucei; assay: Trypanocidal activity against Trypanosoma brucei brucei by Alamar Blue assay; type: functional, organism-based
Plasmodium falciparum [8] = assay: Antimalarial activity against late (4 to 5) gametocytic stage of Plasmodium falciparum at 120 uM after 72 hrs by image-based HTS assay relative to control; type: functional
Plasmodium falciparum [9] = assay: Antimalarial activity against early (1 to 3) gametocytic stage of Plasmodium falciparum at 120 uM after 72 hrs by image-based HTS assay relative to control; type: functional

SMILES: CCN(CC)Cc1cc(Nc2ccnc3cc(Cl)ccc23)ccc1O
IC50 (Plasmodium falciparum [1]): 4490 nM
IC50 (Plasmodium falciparum [2]): 28 nM
IC50 (Plasmodium falciparum [3]): 159 nM

IC50 (Plasmodium falciparum [2]): 200 nM
IC50 (Plasmodium falciparum [3]): 220 nM
SMILES: O[C@@H](c1cc(C(F)(F)F)nc2c(C(F)(F)F)cccc12)[C@H]1CCCCN1 (relative stereo) [(S,R)-MEFLOQUINE]

SMILES: C[C@H]1[C@@H](O)O[C@@H]2O[C@@]3(C)CC[C@H]4[C@H](C)CC[C@@H]1[C@@]24OO3 [ARTENIMOL]
IC50 (Plasmodium falciparum [2]): 0.7 nM

SMILES: C[C@H]1[C@H](OC(=O)CCC(=O)O)O[C@@H]2O[C@@]3(C)CC[C@H]4[C@H](C)CC[C@@H]1[C@@]24OO3 [ARTESUNATE]
IC50 (Plasmodium falciparum [1]): 3.43 nM

SMILES: c1ccc(-c2ccc(C(c3ccccc3)n3ccnc3)cc2)cc1 (stereo unspecified) [BIFONAZOLE]
selectivity ratio ([4]; NIH/3T3 cells): > 91.6
IC50 (Trypanosoma cruzi): 204 nM

SMILES: CCN(CC)CCCC(C)Nc1ccnc2cc(Cl)ccc12 (stereo unspecified) [CHLOROQUINE]
inhibition at 100 µM (Plasmodium falciparum [5]): 100%

IC50 (Trypanosoma cruzi): 187 nM
SMILES: Clc1ccccc1C(c1ccccc1)(c1ccccc1)n1ccnc1 [CLOTRIMAZOLE]
selectivity ratio ([4]; NIH/3T3 cells): > 87.2

IC50 [6]: 1.14 nM
SMILES: C/C=C/C[C@@H](C)[C@@H](O)[C@H]1C(=O)N[C@@H](CC)C(=O)N(C)CC(=O)N(C)[C@@H](CC(C)C)C(=O)N[C@@H](C(C)C)C(=O)N(C)[C@@H](CC(C)C)C(=O)N[C@@H](C)C(=O)N[C@H](C)C(=O)N(C)[C@@H](CC(C)C)C(=O)N(C)[C@@H](CC(C)C)C(=O)N(C)[C@@H](C(C)C)C(=O)N1C [CYCLOSPORINE]

IC50 (Plasmodium falciparum [1]): 0.7 nM
IC50 (Plasmodium falciparum [2]): 2.2 nM
SMILES: CC[C@H](C)[C@H](NC(=O)[C@H]([C@@H](C)CC)N(C)C(C)=O)C(=O)N[C@H](C(=O)N[C@@H](CC(C)C)C(=O)[C@@]1(C)CO1)[C@@H](C)O [EPOXOMYCIN]

SMILES: CC(=O)N1CCN(c2ccc(OCC3COC(Cn4ccnc4)(c4ccc(Cl)cc4Cl)O3)cc2)CC1 (stereo unspecified) [KETOCONAZOLE]
selectivity ratio ([4]; NIH/3T3 cells): > 853
IC50 (Trypanosoma cruzi): 22.7 nM

IC50 (Trypanosoma cruzi): 67.1 nM
SMILES: N#C/C(=C1/SCC(c2ccccc2Cl)S1)n1ccnc1 (stereo unspecified) [LANOCONAZOLE]
selectivity ratio ([4]; NIH/3T3 cells): 306

IC50 [6]: 940 nM
SMILES: CC[C@H](C)C(=O)O[C@H]1CCC=C2C=C[C@H](C)[C@H](CC[C@@H]3C[C@@H](O)CC(=O)O3)[C@H]21 [MEVASTATIN]

SMILES: Clc1ccc(COC(Cn2ccnc2)c2ccc(Cl)cc2Cl)c(Cl)c1 (stereo unspecified) [MICONAZOLE NITRATE]
selectivity ratio ([4]; nih/3t3): > 19.5
IC50 (Trypanosoma cruzi): 826 nM

SMILES: CO[C@@]12[C@H](COC(N)=O)C3=C(C(=O)C(C)=C(N)C3=O)N1C[C@@H]1N[C@@H]12 [MITOMYCIN]
IC50 [7]: 1000 nM

SMILES: O=C1c2c(O)ccc(O)c2C(=O)c2c(NCCNCCO)ccc(NCCNCCO)c21 [MITOXANTRONE HYDROCHLORIDE]
IC50 [6]: 2.4 nM
IC50 [7]: 1000 nM

SMILES: Clc1ccc(CO/N=C(\Cn2ccnc2)c2ccc(Cl)cc2Cl)c(Cl)c1 [OXICONAZOLE NITRATE]
selectivity ratio ([4]; nih/3t3): > 46.3
IC50 (Trypanosoma cruzi): 388 nM

SMILES: CC(=O)O[C@H]1C(=O)[C@@]2(C)[C@H]([C@H](OC(=O)c3ccccc3)[C@]3(O)C[C@H](OC(=O)[C@H](O)[C@@H](NC(=O)c4ccccc4)c4ccccc4)C(C)=C1C3(C)C)[C@]1(OC(C)=O)CO[C@@H]1C[C@@H]2O [PACLITAXEL]
IC50 [7]: 1000 nM

SMILES: COc1cc(NC(C)CCCN)c2ncccc2c1 (stereo unspecified) [PRIMAQUINE]
IC50 (Plasmodium falciparum [2]): 6090 nM
inhibition at 120 µM (Plasmodium falciparum [8]): 40%
IC50 (Plasmodium falciparum [3]): 5860 nM

IC50 (Plasmodium falciparum [1]): 46 nM
IC50 (Plasmodium falciparum [2]): 64 nM
IC50 (Plasmodium falciparum [3]): 137 nM
SMILES: COc1ccc(C[C@H](N)C(=O)N[C@H]2[C@@H](O)[C@H](n3cnc4c(N(C)C)ncnc43)O[C@@H]2CO)cc1 [PUROMYCIN]

SMILES: CCc1nc(N)nc(N)c1-c1ccc(Cl)cc1 [PYRIMETHAMINE]
IC50 (Plasmodium falciparum [2]): 14 nM
inhibition at 120 µM (Plasmodium falciparum [8]): 100%
inhibition at 120 µM (Plasmodium falciparum [9]): 40%

IC50 (Plasmodium falciparum [1]): 1300 nM
IC50 (Plasmodium falciparum [2]): 46 nM
IC50 (Plasmodium falciparum [3]): 131 nM
SMILES: COc1ccc2nc3cc(Cl)ccc3c(Nc3cc(CN4CCCC4)c(O)c(CN4CCCC4)c3)c2n1 [PYRONARIDINE]

IC50 (Plasmodium falciparum [1]): 3370 nM
IC50 (Plasmodium falciparum [2]): 1070 nM
SMILES: COc1cc(C)c2c(Oc3cccc(C(F)(F)F)c3)c(OC)cc(NC(C)CCCN)c2n1 (stereo unspecified) [TAFENOQUINE]

IC50 [6]: 94 nM
SMILES: CC[C@]1(O)C[C@@H]2CN(CCc3c([nH]c4ccccc34)[C@@](C(=O)OC)(c3cc4c(cc3OC)N(C)[C@H]3[C@@](O)(C(=O)OC)[C@H](OC(C)=O)[C@]5(CC)C=CCN6CC[C@]43[C@@H]65)C2)C1 [VINBLASTINE]

IC50 [6]: 30 nM
SMILES: CC[C@]1(O)C[C@H]2CN(CCc3c([nH]c4ccccc34)[C@@](C(=O)OC)(c3cc4c(cc3OC)N(C=O)[C@H]3[C@@](O)(C(=O)OC)[C@H](OC(C)=O)[C@]5(CC)C=CCN6CC[C@]43[C@@H]65)C2)C1 [VINCRISTINE]

SMILES: C[C@@H](c1ncncc1F)[C@](O)(Cn1cncn1)c1ccc(F)cc1F [VORICONAZOLE]
selectivity ratio ([4]; NIH/3T3 cells): 212
IC50 (Trypanosoma cruzi): 96.5 nM
